Assay results: ChEMBL document CHEMBL1154638, “14beta-Arylpropiolylamino-17-cyclopropylmethyl-7,8-dihydronormorphinones and related opioids. Further examples of pseudoirreversible mu opioid receptor antagonists” (J Med Chem, 2009)
Active and inactive are the calls of the source. The rule behind the calls is not given here.

Experiments:
[1] = molecular target: T1, Delta-type opioid receptor (Homo sapiens, UniProt P41143); assay: Displacement of [3H]DPDPE from human recombinant delta opioid receptor expressed in CHO cells by liquid scintillation counting; assay type: cell-based
Summary of the method: (§1)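 Competitive displacement binding uses membranes from CHO cells expressing recombinant human opioid receptors. Radioligands are [3H]DAMGO for mu and [3H]DPDPE for delta. Ki is reported in nM as the mean of two experiments, each run in triplicate.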

[2] = molecular target: T2, Kappa-type opioid receptor (Homo sapiens, UniProt P41145); assay: Displacement of [3H]U69593 from human recombinant kappa opioid receptor expressed in CHO cells by liquid scintillation counting; assay type: cell-based
[3] = molecular target: T2, Kappa-type opioid receptor; assay: Agonist activity at human kappa opioid receptor expressed in CHO cells assessed as [35S]GTPgammaS binding relative to U69593; assay type: functional, cell-based
Summary of the method: (§2)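 Membranes from CHO cells transfected with individual recombinant human opioid receptors (mu, delta or kappa). Ligand-stimulated [35S]GTPγS binding is measured at each receptor type, for agonist stimulation and for antagonism. At kappa, agonist efficacy is expressed as % stimulation relative to U69593, alongside EC50.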

[4] = system: Mus musculus; assay: Antinociceptive activity in Swiss mouse assessed as inhibition of acetic acid-induced writhing at 0.32 mg/kg, ip by writhing assay in presence of mu opioid receptor antagonist M-CAM; assay type: functional, organism-based; parameters: dose 0.32 mg/kg
[5] = molecular target: T2, Kappa-type opioid receptor; assay: Agonist activity at human kappa opioid receptor expressed in CHO cells assessed as [35S]GTPgammaS binding; assay type: functional, cell-based; summary of the method: as §2
[6] = molecular target: T1, Delta-type opioid receptor; assay: Agonist activity at human delta opioid receptor expressed in CHO cells assessed as [35S]GTPgammaS binding; assay type: functional, cell-based; summary of the method: as §2
[7] = system: Mus musculus; assay: Antinociceptive activity in Swiss mouse assessed as inhibition of acetic acid-induced writhing at 0.32 mg/kg, ip by writhing assay in presence of delta opioid receptor antagonist naltrindole; assay type: functional, organism-based; parameters: dose 0.32 mg/kg
[8] = molecular target: Mu-type opioid receptor (Homo sapiens, UniProt P35372); assay: Displacement of [3H]DAMGO from human recombinant mu opioid receptor expressed in CHO cells by liquid scintillation counting; assay type: cell-based; summary of the method: as §1
[9] = system: Mus musculus; assay: Antinociceptive activity in Swiss mouse assessed as tail withdrawal response at 3.2 mg/kg, ip by warm-water tail-withdrawal assay; assay type: functional, organism-based; parameters: dose 3.2 mg/kg
Summary of the method: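 Mouse warm-water (50 °C) tail-withdrawal assay. Compound was given across a dose range, and antinociception was expressed as a percentage of the maximum possible effect.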

[10] = system: Mus musculus; assay: Antinociceptive activity in Swiss mouse assessed as inhibition of acetic acid-induced writhing at 0.32 mg/kg, ip by writhing assay in presence of kappa opioid receptor antagonist norBNI; assay type: functional, organism-based; parameters: dose 0.32 mg/kg
[11] = system: Mus musculus; assay: Antinociceptive activity in Swiss mouse assessed as inhibition of acetic acid-induced writhing at 0.32 mg/kg, ip by writhing assay; assay type: functional, organism-based; parameters: dose 0.32 mg/kg
[12] = molecular target: T1, Delta-type opioid receptor; assay: Agonist activity at human delta opioid receptor expressed in CHO cells assessed as [35S]GTPgammaS binding relative to DPDPE; assay type: functional, cell-based; summary of the method: as §2
[13] = Displacement of [3H]DPDPE from human recombinant delta opioid receptor expressed in CHO cells by liquid scintillation counting
[14] = system: Mus musculus; assay: Antinociceptive activity against acetic acid-induced writhing in Swiss mouse assessed as reversal of mu opioid receptor agonist morphine response at 3.2 mg/kg, ip by writhing assay; assay type: functional, organism-based; parameters: dose 3.2 mg/kg
Summary of the method: (§3)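 Mouse abdominal stretch assay. […] Stretches were counted, with saline as vehicle. Statistics used one-way ANOVA with Dunnett's post hoc test versus agonist alone and versus test ligand alone.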

[15] = system: Mus musculus; assay: Antinociceptive activity in Swiss mouse assessed as tail withdrawal response at 100 mg/kg, ip after 30 mins by warm-water tail-withdrawal assay; assay type: functional; conditions: route intraperitoneal
[16] = system: Mus musculus; assay: Antinociceptive activity against acetic acid-induced writhing in Swiss mouse assessed as reversal of mu opioid receptor agonist morphine response at 1 mg/kg, ip by writhing assay; assay type: functional, organism-based; parameters: dose 1 mg/kg
[17] = system: Mus musculus; assay: Antinociceptive activity against acetic acid-induced writhing in Swiss mouse assessed as reversal of […] response at 1 mg/kg, ip by writhing assay; assay type: functional, organism-based; parameters: dose 1 mg/kg
[18] = system: Mus musculus; assay type: functional, organism-based; parameters: dose 3.2 mg/kg; conditions: Swiss, 3.2 mg/kg
[19] = system: Mus musculus; assay: Antinociceptive activity in Swiss mouse assessed as tail withdrawal response at 100 mg/kg, ip after 3 days by warm-water tail-withdrawal assay; assay type: functional; conditions: route intraperitoneal
[20] = system: Mus musculus; assay type: functional, organism-based; parameters: dose 1 mg/kg; conditions: Swiss, 1 mg/kg
[21] = system: Mus musculus; assay: Antinociceptive activity against acetic acid-induced writhing in Swiss mouse assessed as reversal of […] response at 3.2 mg/kg, ip by writhing assay; assay type: functional, organism-based; parameters: dose 3.2 mg/kg; summary of the method: as §3
[22] = system: Mus musculus; assay: Antinociceptive activity in Swiss mouse assessed as tail withdrawal response at 100 mg/kg, ip after […] by warm-water tail-withdrawal assay; assay type: functional; conditions: route intraperitoneal

Chain of Mu-type opioid receptor (P35372 whole entry): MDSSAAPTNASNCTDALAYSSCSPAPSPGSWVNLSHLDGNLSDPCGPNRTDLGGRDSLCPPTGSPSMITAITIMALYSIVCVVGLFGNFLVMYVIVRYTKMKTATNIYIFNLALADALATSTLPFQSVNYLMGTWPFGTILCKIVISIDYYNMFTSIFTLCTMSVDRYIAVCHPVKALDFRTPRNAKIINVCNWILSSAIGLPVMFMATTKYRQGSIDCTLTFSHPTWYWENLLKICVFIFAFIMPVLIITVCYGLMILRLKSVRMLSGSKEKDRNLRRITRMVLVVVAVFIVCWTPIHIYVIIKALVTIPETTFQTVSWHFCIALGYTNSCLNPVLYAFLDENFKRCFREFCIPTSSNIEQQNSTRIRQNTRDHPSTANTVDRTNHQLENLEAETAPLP
T2 sequence (P41145 whole entry): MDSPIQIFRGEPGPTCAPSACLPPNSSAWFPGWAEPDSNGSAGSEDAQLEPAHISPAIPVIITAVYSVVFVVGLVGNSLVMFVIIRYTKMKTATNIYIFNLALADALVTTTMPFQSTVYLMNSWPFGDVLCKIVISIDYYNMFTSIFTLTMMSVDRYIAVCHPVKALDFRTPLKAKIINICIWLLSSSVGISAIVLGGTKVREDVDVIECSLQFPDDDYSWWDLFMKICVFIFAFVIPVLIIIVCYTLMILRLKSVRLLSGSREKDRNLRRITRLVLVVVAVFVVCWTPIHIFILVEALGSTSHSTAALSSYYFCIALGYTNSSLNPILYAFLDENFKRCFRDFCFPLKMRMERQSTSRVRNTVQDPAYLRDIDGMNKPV
T1 sequence (P41143 whole entry): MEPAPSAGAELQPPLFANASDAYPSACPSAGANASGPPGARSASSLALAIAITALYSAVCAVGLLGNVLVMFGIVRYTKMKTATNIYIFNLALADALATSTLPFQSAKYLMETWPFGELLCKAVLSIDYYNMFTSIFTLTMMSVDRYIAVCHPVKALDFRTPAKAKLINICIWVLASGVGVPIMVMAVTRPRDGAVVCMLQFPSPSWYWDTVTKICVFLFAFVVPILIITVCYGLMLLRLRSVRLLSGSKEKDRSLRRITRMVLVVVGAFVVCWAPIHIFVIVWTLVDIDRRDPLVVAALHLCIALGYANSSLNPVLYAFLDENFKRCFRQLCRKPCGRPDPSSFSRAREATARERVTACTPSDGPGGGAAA

| Structure (SMILES) | Ki [1] | Ki [2] | Activity [3] | EC50 [5] | Ki [8] | other results |
| --- | --- | --- | --- | --- | --- | --- |
| COc1ccc2c3c1O[C@H]1C(=O)CC[C@@]4(NC(=O)C#Cc5ccccc5)[C@@H](C2)N(CC2CC2)CC[C@]314 | 28.3 nM | 7.86 nM | 77% | 3.18 nM | 1.46 nM | Activity [4]: inactive; EC50 [6]: 75.1 nM; Activity [7]: Active; Activity [9]: Active; Activity [10]: Active; Activity [11]: Active; Activity [12]: 47% |
| COc1ccc2c3c1O[C@H]1C(=O)CC[C@@]4(NCC#Cc5ccc(Cl)cc5)[C@@H](C2)N(CC2CC2)CC[C@]314 | 136 nM | 74.4 nM | – | – | 9.68 nM | – |
| O=C1CC[C@@]2(NCC#Cc3ccc(Cl)cc3)[C@H]3Cc4ccc(O)c5c4[C@@]2(CCN3CC2CC2)[C@H]1O5 | 3.26 nM | 2.89 nM | – | – | 0.97 nM | – |
| COc1ccc2c3c1O[C@H]1C(=O)CC[C@@]4(NC/C=C/c5ccc(Cl)cc5)[C@@H](C2)N(CC2CC2)CC[C@]314 | – | 53.6 nM | – | – | 0.7 nM | Ki [13]: 44.5 nM |
| O=C(C#Cc1ccc(Cl)cc1)N[C@@]12CCC(=O)[C@@H]3Oc4c(O)ccc5c4[C@@]31CCN(CC1CC1)[C@@H]2C5 | 5.41 nM | 2.73 nM | – | – | 3.75 nM | Activity [14]: Active; Activity [15]: 0%; Activity [16]: Active; Activity [17]: Active; Activity [18]: Active; Activity [19]: 20%; Activity [20]: Active; Activity [21]: Active |
| COc1ccc2c3c1O[C@H]1C(=O)CC[C@@]4(NC(=O)C#Cc5ccc(Cl)cc5)[C@@H](C2)N(CC2CC2)CC[C@]314 | 65.2 nM | 13.7 nM | 25% | 20 nM | 7.43 nM | Activity [15]: 0% |
| O=C(C#Cc1ccccc1)N[C@@]12CCC(=O)[C@@H]3Oc4c(O)ccc5c4[C@@]31CCN(CC1CC1)[C@@H]2C5 | 1.6 nM | 1.12 nM | 21% | 0.3 nM | 1.31 nM | Activity [22]: 0% |
